Assay results taken from ChEMBL document CHEMBL3112522, “Bicyclic brominated furanones: a new class of quorum sensing modulators that inhibit bacterial biofilm formation” (Bioorg Med Chem, 2014).
The source made the active and inactive calls. No cut-off for these calls is given here.

How the values were obtained:
[1] = tested on: SK-N-SH; assay: Cytotoxicity against human SK-N-SH cells assessed as cell survival at 100 uM incubated for 1 hr followed by compound washout measured up to 48 hrs by CCK-8 assay; type: cell-based
Outline: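 SK-N-SH cells seeded at 5×10^4 cells/mL (100 µL) in EMEM with 10% FBS and allowed to adhere 24 h. Exposed 1 h to 100 µM compound or DMSO control, washed twice, then allowed to recover 0, 24 or 48 h. Live cells measured by CCK-8 at A450. Survival = (sample − medium)/(control − medium) × 100.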

[2] = tested on: Escherichia coli; assay: Antibacterial activity against Escherichia coli RP437 expressing red fluorescence protein assessed as inhibition of biofilm formation at 200 uM after 24 hrs by confocal laser scanning microscopic analysis; type: functional, organism-based
Outline: (§1)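 E. coli RP437 (pRSH103, red fluorescent; grown in LB with 10 µg/mL tetracycline) formed biofilms on 316 stainless-steel coupons with 200 µM compound or 0.4% DMSO control, static, 37 °C, 24 h. Coupons rinsed three times in 0.9% NaCl, then imaged by CLSM. COMSTAT gave biomass, mean thickness and surface area from z-stacks at four locations, normalized to the BF-free control. Four replicates.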

[3] = tested on: Escherichia coli; assay: Antibacterial activity against Escherichia coli RP437 expressing red fluorescence protein assessed as inhibition of biofilm formation measured as reduction in biomass at 200 uM after 24 hrs by confocal laser scanning microscopic analysis; type: functional, organism-based; outline: as §1
[4] = Cytotoxicity against human SK-N-SH cells assessed as cell survival at 400 uM incubated for 1 hr followed by compound washout measured after 24 hrs by CCK-8 assay relative to control; type: cell-based; settings: read-out: Survival
Outline: (§2)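 SK-N-SH cells were grown in EMEM with 10% FBS, penicillin/streptomycin and 2.0 mM L-glutamine at 37 °C, 5% CO2. Wells were seeded at 5×10^4 cells/mL and left 24 h to adhere. Cells were exposed for 1 h in fresh medium, with DMSO-matched controls, then washed twice. After 0, 24 or 48 h recovery, CCK-8 A450 was read. Survival = (sample−medium)/(control−medium)×100.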

[5] = target: T1, Transcriptional activator protein LasR (Pseudomonas aeruginosa (strain ATCC 15692 / PAO1 / 1C / PRS 101 / LMG12228)) (UniProt P25084); assay: Antagonist activity at LasR in Pseudomonas aeruginosa PAO1 expressing LasI assessed as inhibition of GFP production at 50 to 300 uM after 24 hrs by fluorescence assay relative to control
T1 sequence (whole entry): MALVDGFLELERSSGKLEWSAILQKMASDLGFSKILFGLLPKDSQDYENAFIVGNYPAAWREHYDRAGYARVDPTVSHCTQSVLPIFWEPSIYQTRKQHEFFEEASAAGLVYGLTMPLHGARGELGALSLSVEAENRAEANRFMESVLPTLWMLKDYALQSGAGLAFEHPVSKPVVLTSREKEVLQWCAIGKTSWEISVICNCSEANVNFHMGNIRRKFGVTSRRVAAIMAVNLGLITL

[6] = tested on: Escherichia coli; assay: Antibacterial activity against Escherichia coli RP437 expressing red fluorescence protein assessed as inhibition of biofilm formation measured as reduction in surface area at 200 uM after 24 hrs by confocal laser scanning microscopic analysis; type: functional, organism-based; outline: as §1
[7] = tested on: Pseudomonas aeruginosa; assay: Inhibition of quorum sensing system in Pseudomonas aeruginosa PAO-JP2 assessed as reduction of elastase B production at 300 uM after 24 hrs by congo-red staining-based assay relative to control
Outline: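 PAO-JP2 grown in PTSB at 37 °C, subcultured at OD600 0.05 with 5 µM 3-oxo-C12-HSL and 10 µM C4-HSL ± compound, shaken at 250 rpm for 24 h. Filtered supernatant (100 µL) incubated with Elastin-Congo red (4.5 mg in 900 µL Tris-HCl pH 7.2, 1 mM CaCl2) for 24 h at 37 °C, stopped with EDTA. A490 read minus bacteria-free blank, normalized to control. Four replicates.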

[8] = tested on: Pseudomonas aeruginosa; assay: Toxicity in Pseudomonas aeruginosa PAO1 assessed as planktonic growth inhibition at 400 uM after 24 hrs; type: organism-based; settings: in vivo
[9] = target: T2, HTH-type quorum-sensing regulator RhlR (Pseudomonas aeruginosa (strain ATCC 15692 / PAO1 / 1C / PRS 101 / LMG12228)) (UniProt P54292); assay: Agonist activity at RhlR in Pseudomonas aeruginosa PAO1 expressing RhlI assessed as stimulation of GFP production at 300 uM after 24 hrs by fluorescence assay relative to control
T2 sequence (whole entry): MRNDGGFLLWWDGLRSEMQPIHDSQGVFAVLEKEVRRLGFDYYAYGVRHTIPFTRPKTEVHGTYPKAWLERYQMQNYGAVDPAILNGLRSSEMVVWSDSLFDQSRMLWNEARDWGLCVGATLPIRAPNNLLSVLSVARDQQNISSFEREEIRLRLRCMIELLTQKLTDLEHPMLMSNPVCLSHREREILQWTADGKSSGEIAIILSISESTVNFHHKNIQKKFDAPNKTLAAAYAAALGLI
Outline: (§3)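 PAO1 (prhlI-LVAgfp) grown in M9 with 300 µg/mL carbenicillin to OD600 0.1, exposed to compound at 50, 150 or 300 µM for 24 h at 37 °C with shaking at 250 rpm. Fluorescence read at ex 500/em 540 nm, M9 background subtracted, divided by OD600 and normalized to the BF-free control. Four replicates.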

[10] = Cytotoxicity against human SK-N-SH cells assessed as cell survival at 400 uM incubated for 1 hr followed by compound washout measured after 48 hrs by CCK-8 assay relative to control; type: cell-based; settings: read-out: Survival; outline: as §2
[11] = tested on: Pseudomonas aeruginosa; assay: Antibacterial activity against Pseudomonas aeruginosa PAO1 expressing green fluorescence protein assessed as inhibition of biofilm formation measured as reduction in biomass at 400 uM after 24 hrs by confocal laser scanning microscopic analysis relative to control; type: functional; settings: PAO1, 24 h
[12] = tested on: Pseudomonas aeruginosa; assay: Antibacterial activity against Pseudomonas aeruginosa PAO1 expressing green fluorescence protein assessed as inhibition of biofilm formation measured as reduction in surface area at 400 uM after 24 hrs by confocal laser scanning microscopic analysis relative to control; type: functional, organism-based
[13] = tested on: Escherichia coli; assay: Antibacterial activity against Escherichia coli RP437 expressing red fluorescence protein assessed as inhibition of biofilm formation measured as reduction in mean thickness of biofilm at 200 uM after 24 hrs by confocal laser scanning microscopic analysis; type: functional, organism-based; outline: as §1
[14] = tested on: Pseudomonas aeruginosa; assay: Antibacterial activity against Pseudomonas aeruginosa PAO1 assessed as inhibition of biofilm formation incubated for 24 hrs followed by compound-washout measured after 30 mins by crystal-violet staining-based colorimetric assay; type: functional, organism-based
Outline: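 P. aeruginosa subcultured at OD600 0.1 in LB with compound (DMSO stock) in 96-well polystyrene plates, stationary, 37 °C, 24 h. Wells washed and dried 30 min, stained with 0.1% crystal violet for 30 min, washed, dye solubilized in 95% EtOH, A540 read. Values are (sample − medium)/(DMSO control − medium) × 100. Four replicates.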

[15] = tested on: Pseudomonas aeruginosa; assay: Antibacterial activity against Pseudomonas aeruginosa PAO1 expressing green fluorescence protein assessed as inhibition of biofilm formation measured as reduction in mean thickness of biofilm at 400 uM after 24 hrs by confocal laser scanning microscopic analysis relative to control; type: functional
[16] = Cytotoxicity against human SK-N-SH cells assessed as cell survival at 400 uM incubated for 1 hr followed by compound washout measured immediately by CCK-8 assay relative to control; type: cell-based; settings: read-out: Survival; outline: as §2
[17] = tested on: Pseudomonas aeruginosa; assay: Antibacterial activity against Pseudomonas aeruginosa PAO1 expressing green fluorescence protein assessed as inhibition of biofilm formation at 400 uM after 24 hrs by confocal laser scanning microscopic analysis; type: functional, organism-based
Outline: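 PA01-GFP (pSMC2; grown in LB with 300 µg/mL carbenicillin) formed biofilms on stainless-steel coupons with 400 µM compound, static, 37 °C, 24 h. Coupons rinsed three times in 0.9% saline, then imaged by CLSM.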

[18] = tested on: Escherichia coli; assay: Toxicity in Escherichia coli RP437 assessed as planktonic growth inhibition at 200 uM after 24 hrs; type: organism-based; settings: in vivo
Outline: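 E. coli RP437 in LB at 37 °C, started at OD600 0.05 in 96-well plates with 200 µM compound (DMSO stock), shaken at 250 rpm. OD600 read at 0, 2, 4, 6, 8, 10, 12 and 24 h, normalized to the BF-free control. Six replicates.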

[19] = target: T2, HTH-type quorum-sensing regulator RhlR (Pseudomonas aeruginosa (strain ATCC 15692 / PAO1 / 1C / PRS 101 / LMG12228)); assay: Agonist activity at RhlR in Pseudomonas aeruginosa PAO1 expressing RhlI assessed as stimulation of GFP production at 150 uM after 24 hrs by fluorescence assay relative to control; outline: as §3
[20] = target: T1, Transcriptional activator protein LasR (Pseudomonas aeruginosa (strain ATCC 15692 / PAO1 / 1C / PRS 101 / LMG12228)); assay: Antagonist activity at LasR in Pseudomonas aeruginosa PAO-JP2 expressing LasI assessed as inhibition of GFP production at 50 to 300 uM after 24 hrs by fluorescence assay in presence of 3-oxo-C12-HSL
Outline: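 PAO-JP2 (plasI-LVAgfp) grown in M9 with 300 µg/mL carbenicillin to OD600 0.1, given 1 µM 3-oxo-C12-HSL ± compound at varied concentrations, incubated 24 h at 37 °C with shaking at 250 rpm. GFP read at ex 500/em 540 nm, M9 background subtracted, divided by OD600 and normalized to the BF-free control. Four replicates.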

[21] = target: T2, HTH-type quorum-sensing regulator RhlR (Pseudomonas aeruginosa (strain ATCC 15692 / PAO1 / 1C / PRS 101 / LMG12228)); assay: Agonist activity at RhlR in Pseudomonas aeruginosa PAO-JP2 expressing RhlI assessed as effect on GFP production at 50 to 300 uM after 24 hrs by fluorescence assay in presence of 3-oxo-C12-HSL and C4-HSL relative to control
Outline: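 PAO-JP2 (prhlI-LVAgfp) grown in M9 with 300 µg/mL carbenicillin to OD600 0.1, dosed with 1 µM 3-oxo-C12-HSL and 10 µM C4-HSL ± compound, shaken at 250 rpm and 37 °C for 24 h. GFP read at ex 500/em 540 nm, M9 background subtracted, divided by OD600 and normalized to the BF-free control. Four replicates.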

Question: Which Activity [1] does the source give for O=C1C=C2CCC(Br)=C2O1 here?
Answer: The Activity was “Non-toxic”.

Question: And the inhibition [2]?
Answer: The inhibition was “Active”.

Question: And the inhibition [3]?
Answer: Its inhibition is “Active”.

Question: What about the viability at 1 h, 400 µM [4] of the same compound?
Answer: The viability at 1 h, 400 µM was 21%.

Question: And the inhibition [5]?
Answer: Its inhibition is “Active”.

Question: And the inhibition [6]?
Answer: The inhibition was “Active”.

Question: What about the inhibition [7] of the same compound?
Answer: The inhibition was 80%.

Question: And the Activity [8]?
Answer: The Activity was “Non-toxic”.

Question: What about the Activity [9] of the same compound?
Answer: The Activity was 165%.

Question: What about the viability at 1 h, 400 µM [10] of the same compound?
Answer: Its viability at 1 h, 400 µM is 6%.

Question: And the inhibition at 400 µM [11]?
Answer: Its inhibition at 400 µM is 53%.

Question: And the inhibition [12]?
Answer: The inhibition was “Active”.

Question: And the inhibition [13]?
Answer: The inhibition was “Active”.

Question: And the IC50 [14]?
Answer: Its IC50 is over 400 µM.

Question: What about the inhibition [15] of the same compound?
Answer: Its inhibition is “inactive”.

Question: And the viability at 1 h, 400 µM [16]?
Answer: Its viability at 1 h, 400 µM is 76%.

Question: And the inhibition [17]?
Answer: The inhibition was “Active”.

Question: What about the Activity [18] of the same compound?
Answer: Its Activity is “Non-toxic”.

Question: And the Activity [19]?
Answer: The Activity was 82.6%.

Question: What about the inhibition [20] of the same compound?
Answer: The inhibition was “Active”.

Question: And the Activity [21]?
Answer: Its Activity is “Active”.

Question: For O=C1C=C(Br)/C(=C/Br)O1, which Activity [8] is on record?
Answer: Its Activity is “Toxic”.

Question: What about the inhibition [17] of the same compound?
Answer: The inhibition was “Active”.
